Holding throughout (conditions): stereoisomer not certain
The target of test [1] is T1, UniProt Q8VGL0.
T1 sequence (whole entry): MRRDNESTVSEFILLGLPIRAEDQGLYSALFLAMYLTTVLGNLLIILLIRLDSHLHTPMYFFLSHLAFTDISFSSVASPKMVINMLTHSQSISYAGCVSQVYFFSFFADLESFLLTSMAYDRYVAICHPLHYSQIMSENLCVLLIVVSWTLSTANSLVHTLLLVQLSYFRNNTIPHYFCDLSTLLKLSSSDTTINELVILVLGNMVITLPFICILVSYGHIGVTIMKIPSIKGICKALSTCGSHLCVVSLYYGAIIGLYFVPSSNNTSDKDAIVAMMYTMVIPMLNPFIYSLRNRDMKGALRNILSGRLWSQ
A digest of the protocol: (§1)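 Transient luciferase assays in mammalian cell lines were common, though methods varied by source. The values come from published papers and their supplementary material, with extra details from the original authors when needed. Responsive refers to a measured signal the original authors judged statistically different from baseline, and non-responsive (inactive) to the remainder.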

Test [2] addresses T2, UniProt Q8VGU3.
T2 sequence (whole entry): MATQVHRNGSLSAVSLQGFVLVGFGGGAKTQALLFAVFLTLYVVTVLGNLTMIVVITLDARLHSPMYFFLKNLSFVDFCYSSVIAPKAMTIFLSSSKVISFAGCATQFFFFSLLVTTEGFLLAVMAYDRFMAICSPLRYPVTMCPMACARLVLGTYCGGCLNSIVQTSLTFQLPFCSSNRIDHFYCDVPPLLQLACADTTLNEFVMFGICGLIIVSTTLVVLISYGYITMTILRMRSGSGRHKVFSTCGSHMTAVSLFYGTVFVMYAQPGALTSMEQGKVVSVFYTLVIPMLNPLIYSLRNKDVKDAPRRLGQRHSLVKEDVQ
A digest of the protocol:
as §1

The target in test [3] is T3, UniProt Q8VGV7.
T3 sequence (whole entry): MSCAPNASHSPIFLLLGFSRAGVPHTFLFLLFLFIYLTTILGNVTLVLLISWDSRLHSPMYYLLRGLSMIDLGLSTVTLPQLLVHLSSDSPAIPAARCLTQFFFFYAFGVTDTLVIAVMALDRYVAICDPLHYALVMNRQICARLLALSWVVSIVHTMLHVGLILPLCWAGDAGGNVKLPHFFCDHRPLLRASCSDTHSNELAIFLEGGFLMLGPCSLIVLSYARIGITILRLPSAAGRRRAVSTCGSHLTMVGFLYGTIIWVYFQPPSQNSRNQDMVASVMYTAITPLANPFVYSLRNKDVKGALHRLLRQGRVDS
A digest of the protocol:
as §1

Test [4] has as its target T4, UniProt Q8VGX3.
T4 sequence (whole entry): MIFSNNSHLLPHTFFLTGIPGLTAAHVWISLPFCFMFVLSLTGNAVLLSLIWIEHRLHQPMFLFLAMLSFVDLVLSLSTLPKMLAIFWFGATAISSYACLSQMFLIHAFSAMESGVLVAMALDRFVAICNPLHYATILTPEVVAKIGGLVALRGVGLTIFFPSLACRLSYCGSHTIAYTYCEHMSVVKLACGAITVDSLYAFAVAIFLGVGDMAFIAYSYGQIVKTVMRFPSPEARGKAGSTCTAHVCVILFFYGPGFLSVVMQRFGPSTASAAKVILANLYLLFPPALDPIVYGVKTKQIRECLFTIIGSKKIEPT
A digest of the protocol:
as §1

Test [5] concerns the target T5, UniProt Q8VGX5.
T5 sequence (whole entry): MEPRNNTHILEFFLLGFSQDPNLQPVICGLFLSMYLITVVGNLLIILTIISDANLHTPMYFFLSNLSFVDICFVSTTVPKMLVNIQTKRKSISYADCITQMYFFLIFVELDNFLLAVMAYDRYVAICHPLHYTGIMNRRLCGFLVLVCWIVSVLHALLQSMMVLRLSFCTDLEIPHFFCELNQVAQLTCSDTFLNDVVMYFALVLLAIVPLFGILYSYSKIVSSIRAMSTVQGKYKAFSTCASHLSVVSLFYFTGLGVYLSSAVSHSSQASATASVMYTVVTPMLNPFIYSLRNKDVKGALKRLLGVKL
A digest of the protocol: as §1

Test [6] addresses T6, UniProt Q8VGZ2.
T6 sequence (whole entry): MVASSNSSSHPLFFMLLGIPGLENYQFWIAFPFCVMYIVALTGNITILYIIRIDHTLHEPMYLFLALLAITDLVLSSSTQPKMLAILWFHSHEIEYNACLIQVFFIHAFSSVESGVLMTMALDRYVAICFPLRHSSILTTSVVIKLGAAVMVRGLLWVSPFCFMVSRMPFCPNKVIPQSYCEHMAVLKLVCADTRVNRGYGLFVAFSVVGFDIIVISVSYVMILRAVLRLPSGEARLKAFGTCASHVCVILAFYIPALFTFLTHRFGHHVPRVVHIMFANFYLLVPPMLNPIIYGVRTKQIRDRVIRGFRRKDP
In outline:
as §1

The target of test [7] is T7, UniProt Q8VGZ7.
T7 sequence (whole entry): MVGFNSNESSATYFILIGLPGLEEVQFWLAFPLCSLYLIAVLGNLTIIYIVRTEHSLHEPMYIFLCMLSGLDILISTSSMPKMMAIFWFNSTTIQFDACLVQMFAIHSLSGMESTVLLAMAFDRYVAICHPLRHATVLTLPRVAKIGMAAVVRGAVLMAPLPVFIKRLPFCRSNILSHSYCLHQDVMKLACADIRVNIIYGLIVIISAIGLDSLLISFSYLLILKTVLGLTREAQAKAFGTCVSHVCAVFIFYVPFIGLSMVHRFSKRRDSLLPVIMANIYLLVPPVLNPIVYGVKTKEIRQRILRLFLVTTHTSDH
A digest of the protocol:
as §1

Test [8] deals with T8, UniProt Q8VH16.
T8 sequence (whole entry): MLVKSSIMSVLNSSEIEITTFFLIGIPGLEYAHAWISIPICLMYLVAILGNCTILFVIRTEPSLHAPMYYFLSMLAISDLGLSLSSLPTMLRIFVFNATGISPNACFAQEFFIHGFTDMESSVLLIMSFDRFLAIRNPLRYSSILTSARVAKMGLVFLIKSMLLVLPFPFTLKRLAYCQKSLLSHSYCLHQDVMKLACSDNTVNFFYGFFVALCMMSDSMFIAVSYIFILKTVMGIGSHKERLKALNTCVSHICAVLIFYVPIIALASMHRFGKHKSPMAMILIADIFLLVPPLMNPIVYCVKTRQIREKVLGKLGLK
A digest of the protocol:
as §1

Test [9] addresses T9, UniProt Q8VH20.
T9 sequence (whole entry): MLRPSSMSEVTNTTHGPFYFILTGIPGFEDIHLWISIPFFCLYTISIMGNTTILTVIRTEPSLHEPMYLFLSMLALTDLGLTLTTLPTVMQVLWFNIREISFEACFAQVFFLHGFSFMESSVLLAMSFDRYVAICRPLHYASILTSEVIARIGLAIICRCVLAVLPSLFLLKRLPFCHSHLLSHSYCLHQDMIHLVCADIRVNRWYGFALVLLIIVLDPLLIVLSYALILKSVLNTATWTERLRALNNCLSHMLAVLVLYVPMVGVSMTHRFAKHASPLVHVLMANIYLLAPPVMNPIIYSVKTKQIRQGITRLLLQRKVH
In outline:
as §1
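Also: active if original authors judged signal statistically different from baseline.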

With `O=Cc1ccc2c(c1)OCO2`, the “odorant receptor agonist call” value in test [1], in test [2], in test [3], in test [4], in test [6] and in [7] was “inactive” in each case. For the same molecule, the “odorant receptor agonist call” value in test [8] and in test [9] was “inactive” throughout. Also, the “odorant receptor agonist call” value in [5] is “active”.
In the case of `OCc1ccc2c(c1)OCO2`, the “odorant receptor agonist call” value in test [1], in [2], in [3], in test [4], in test [5] and in [6] was “inactive” each time. Moreover, the “odorant receptor agonist call” value in [7], in [8] and in [9] was “inactive” each time.
On to `Oc1ccccc1Br`, for which the “odorant receptor agonist call” value in [1], in test [2], in test [3], in test [4], in [5] and in test [6] was “inactive” each time. For the same molecule, the “odorant receptor agonist call” value in [7], in [8] and in test [9] was “inactive” in each case.

The record behind these values is the M2OR odorant receptor database.
